Measured values as given in ChEMBL document CHEMBL5260844, “Optimization of PDE3A Modulators for SLFN12-Dependent Cancer Cell Killing” (ACS Med Chem Lett, 2019).
Activity calls are given as the source filed them. No cut-off for these calls is given here.

What follows are compounds tested on HCT-116 (assay: Cytotoxicity against human HCT-116 cells assessed as cell growth inhibition upto 10 uM measured after 48 hrs by […] reagent based assay). Conditions: not given.
Format: functional
Procedure, shortened: (§1)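 Counterscreen viability assay in HCT116 colorectal cancer cells and IMR90 normal lung fibroblasts, run alongside DNMDP-sensitive lines.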
For `C[C@@H]1CC(=O)NN=C1c1ccc(F)c(F)c1`, the Activity was “inactive”.
With `CCN1N=C(c2ccc(N(CC)CC)c([N+](=O)[O-])c2)C(C)CC1=O` (racemic) the Activity was “inactive”.
In the case of `C[C@H]1CC(=O)NN=C1c1ccc(N2CCOCC2)c(F)c1`, the Activity is reported as “inactive”.
With `C[C@@H]1CC(=O)NN=C1c1ccc(C2CCCCC2)cc1` the Activity was “inactive”.
`CC(=O)Nc1ccc(C2=NNC(=O)C[C@H]2C)cc1[N+](=O)[O-]` was tested, and the Activity was “inactive”.

The compounds below were run on SK-MEL3 (assay: Cytotoxicity against human SK-MEL3 cells assessed as cell growth inhibition upto 10 uM measured after 48 hrs by […] reagent based assay). Conditions: SK-MEL3, 48 h.
Format: functional
In the case of `CC(=O)Nc1ccc(C2=NNC(=O)C[C@H]2C)cc1[N+](=O)[O-]`, the EC50 is reported as 4.2 nM.

The compounds below were run against cGMP-inhibited 3',5'-cyclic phosphodiesterase 3B (Homo sapiens, UniProt Q13370) (assay: Inhibition of human recombinant PDE3B). Conditions: not given.
cGMP-inhibited 3',5'-cyclic phosphodiesterase 3B, sequence (Q13370 whole entry): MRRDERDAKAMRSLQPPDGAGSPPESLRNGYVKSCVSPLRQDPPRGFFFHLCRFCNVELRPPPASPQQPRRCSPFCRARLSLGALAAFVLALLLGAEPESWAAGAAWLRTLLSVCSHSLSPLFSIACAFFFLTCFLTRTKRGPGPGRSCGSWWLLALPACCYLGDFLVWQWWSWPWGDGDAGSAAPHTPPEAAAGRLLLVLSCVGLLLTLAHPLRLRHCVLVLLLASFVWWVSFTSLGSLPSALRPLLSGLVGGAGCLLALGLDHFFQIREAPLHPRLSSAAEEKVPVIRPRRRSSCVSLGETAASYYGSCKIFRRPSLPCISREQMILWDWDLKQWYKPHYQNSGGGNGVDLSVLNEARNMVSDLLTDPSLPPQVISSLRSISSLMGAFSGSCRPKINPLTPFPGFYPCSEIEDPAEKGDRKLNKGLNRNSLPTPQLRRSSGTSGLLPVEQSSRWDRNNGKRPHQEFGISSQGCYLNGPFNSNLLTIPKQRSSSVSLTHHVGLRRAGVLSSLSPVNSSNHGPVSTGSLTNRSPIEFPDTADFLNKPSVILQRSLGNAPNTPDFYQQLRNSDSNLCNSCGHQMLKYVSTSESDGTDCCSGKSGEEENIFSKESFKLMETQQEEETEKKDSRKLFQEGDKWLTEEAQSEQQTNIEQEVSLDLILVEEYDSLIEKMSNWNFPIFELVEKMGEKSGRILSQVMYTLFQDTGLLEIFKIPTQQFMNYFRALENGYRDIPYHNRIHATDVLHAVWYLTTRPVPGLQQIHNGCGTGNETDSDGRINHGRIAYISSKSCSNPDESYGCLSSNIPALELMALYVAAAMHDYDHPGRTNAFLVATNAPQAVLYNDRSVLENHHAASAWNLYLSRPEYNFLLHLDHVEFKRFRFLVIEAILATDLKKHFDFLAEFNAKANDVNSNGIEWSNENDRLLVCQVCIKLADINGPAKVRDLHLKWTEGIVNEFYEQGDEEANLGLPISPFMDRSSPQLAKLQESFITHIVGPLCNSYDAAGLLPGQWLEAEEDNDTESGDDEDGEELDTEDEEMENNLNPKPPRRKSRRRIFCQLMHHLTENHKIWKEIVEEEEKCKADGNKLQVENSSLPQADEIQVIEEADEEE
`CC(=O)Nc1ccc(C2=NNC(=O)C[C@H]2C)cc1` showed an IC50 of 16 nM.

What follows are compounds tested on A549 (assay: Cytotoxicity against human A549 cells assessed as cell growth inhibition upto 10 uM measured after 3 days by […] reagent based assay). Conditions: time 72.0 hrs.
`C[C@@H]1CC(=O)NN=C1c1ccc(F)c(F)c1` was tested, and the Activity was “inactive”.
In the case of `CC(=O)Nc1ccc(C2=NNC(=O)C[C@H]2C)cc1`, the Activity is reported as “inactive”.
For `CCN(CC)c1ccc(C2=NNC(=O)CC2C)cc1N` (stereo not drawn), the Activity was “inactive”.
For `C[C@@H]1CC(=O)NN=C1c1ccc(-n2cnnc2)cc1`, the Activity was “inactive”.
With `CC(=O)Nc1ccc(C2=NNC(=O)C[C@H]2C)cc1C(C)=O` the Activity was “inactive”.
In the case of `C/C=C/c1ccc(C2=NNC(=O)C[C@H]2C)cc1`, the Activity is reported as “inactive”.
In the case of `CCN1N=C(c2ccc(N(CC)CC)c([N+](=O)[O-])c2)C(C)CC1=O` (racemic), the Activity is reported as “inactive”.
For `C[C@H]1CC(=O)NN=C1c1ccc(N2CCOCC2)c(F)c1`, the Activity was “inactive”.
`C[C@@H]1CC(=O)NN=C1c1ccc(C2CCCCC2)cc1` was tested, and the Activity was “inactive”.
`CC(=O)Nc1ccc(C2=NNC(=O)C[C@H]2C)cc1[N+](=O)[O-]` was tested, and the Activity was “inactive”.

These compounds were tested on HeLa (assay: Cytotoxicity against human HeLa cells assessed as cell growth inhibition measured after 48 hrs by […] reagent based assay). Conditions: not given.
Format: functional
In the case of `C[C@@H]1CC(=O)NN=C1c1ccc(F)c(F)c1`, the EC50 is reported as 22 nM.
Work on `CC(=O)Nc1ccc(C2=NNC(=O)C[C@H]2C)cc1` yielded an EC50 of over 1000 nM.
`CCN(CC)c1ccc(C2=NNC(=O)CC2C)cc1N` (stereo not drawn) showed an EC50 of 240 nM.
Compound `C[C@@H]1CC(=O)NN=C1c1ccc(-n2cnnc2)cc1` has an EC50 of over 1000 nM.
Work on `CC(=O)Nc1ccc(C2=NNC(=O)C[C@H]2C)cc1C(C)=O` yielded an EC50 of 130 nM.
With `C/C=C/c1ccc(C2=NNC(=O)C[C@H]2C)cc1` the EC50 was 8.8 nM.
`CCN1N=C(c2ccc(N(CC)CC)c([N+](=O)[O-])c2)C(C)CC1=O` (racemic) showed an EC50 of over 1000 nM.
`C[C@H]1CC(=O)NN=C1c1ccc(N2CCOCC2)c(F)c1` gave an EC50 of over 1000 nM.
Work on `C[C@@H]1CC(=O)NN=C1c1ccc(C2CCCCC2)cc1` yielded an EC50 of 7.7 nM.
For `CC(=O)Nc1ccc(C2=NNC(=O)C[C@H]2C)cc1[N+](=O)[O-]`, the EC50 was 4.9 nM.

What follows are compounds tested against cGMP-inhibited 3',5'-cyclic phosphodiesterase 3A (Homo sapiens, UniProt Q14432) (assay: Inhibition of human N-terminal His-GST-tagged recombinant PDE3A (669-end residues) using fluorescent labelled cAMP as substrate). Conditions: not given.
cGMP-inhibited 3',5'-cyclic phosphodiesterase 3A, sequence (Q14432 whole entry): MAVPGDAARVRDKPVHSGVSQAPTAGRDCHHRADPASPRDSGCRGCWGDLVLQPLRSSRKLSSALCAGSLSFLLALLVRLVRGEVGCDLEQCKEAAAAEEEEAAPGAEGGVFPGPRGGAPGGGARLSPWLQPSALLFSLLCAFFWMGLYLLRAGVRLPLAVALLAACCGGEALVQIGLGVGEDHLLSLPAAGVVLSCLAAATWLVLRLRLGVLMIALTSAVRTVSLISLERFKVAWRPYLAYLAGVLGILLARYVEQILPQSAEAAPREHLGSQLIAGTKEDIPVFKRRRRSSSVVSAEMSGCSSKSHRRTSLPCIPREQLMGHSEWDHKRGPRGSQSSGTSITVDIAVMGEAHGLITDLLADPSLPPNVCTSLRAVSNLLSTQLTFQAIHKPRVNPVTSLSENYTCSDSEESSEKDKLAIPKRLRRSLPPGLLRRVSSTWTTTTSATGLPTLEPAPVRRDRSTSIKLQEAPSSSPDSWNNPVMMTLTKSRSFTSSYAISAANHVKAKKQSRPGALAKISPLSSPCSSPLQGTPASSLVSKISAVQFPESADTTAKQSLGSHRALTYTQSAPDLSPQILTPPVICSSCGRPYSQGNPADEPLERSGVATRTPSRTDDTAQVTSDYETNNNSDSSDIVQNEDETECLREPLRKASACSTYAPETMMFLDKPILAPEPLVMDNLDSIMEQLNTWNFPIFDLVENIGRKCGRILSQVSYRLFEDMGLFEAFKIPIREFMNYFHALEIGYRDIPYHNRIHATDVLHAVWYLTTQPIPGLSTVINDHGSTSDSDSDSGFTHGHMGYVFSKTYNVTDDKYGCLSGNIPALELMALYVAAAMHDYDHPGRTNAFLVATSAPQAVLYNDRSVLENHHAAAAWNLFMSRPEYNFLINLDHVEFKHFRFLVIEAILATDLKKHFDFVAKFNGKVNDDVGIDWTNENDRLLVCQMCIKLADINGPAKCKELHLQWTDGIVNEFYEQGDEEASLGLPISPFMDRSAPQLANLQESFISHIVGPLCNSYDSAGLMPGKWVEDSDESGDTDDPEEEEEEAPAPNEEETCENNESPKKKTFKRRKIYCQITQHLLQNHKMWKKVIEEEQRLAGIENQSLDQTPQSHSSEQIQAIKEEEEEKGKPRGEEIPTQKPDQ
For `CC(=O)Nc1ccc(C2=NNC(=O)C[C@H]2C)cc1`, the IC50 was 24 nM.

The compounds below were run on IMR-90 (assay: Cytotoxicity against human IMR-90 cells assessed as cell growth inhibition upto 10 uM measured after 48 hrs by […] reagent based assay). Conditions: not given.
Format: functional
Procedure, shortened: as §1
For `C[C@@H]1CC(=O)NN=C1c1ccc(F)c(F)c1`, the Activity was “inactive”.
For `CCN1N=C(c2ccc(N(CC)CC)c([N+](=O)[O-])c2)C(C)CC1=O` (racemic), the Activity was “inactive”.
With `C[C@H]1CC(=O)NN=C1c1ccc(N2CCOCC2)c(F)c1` the Activity was “inactive”.
In the case of `C[C@@H]1CC(=O)NN=C1c1ccc(C2CCCCC2)cc1`, the Activity is reported as “inactive”.
In the case of `CC(=O)Nc1ccc(C2=NNC(=O)C[C@H]2C)cc1[N+](=O)[O-]`, the Activity is reported as “inactive”.
